Data from ChEMBL document CHEMBL4765240, “Design, Synthesis, and Immunological Evaluation of a Multicomponent Construct Based on a Glycotripeptoid Core Comprising B and T Cell Epitopes and a Toll-like Receptor 7 Agonist That Elicits Potent Immune Responses” (J Med Chem, 2018).
Activity calls are given as the source filed them. No cut-off for these calls is given here. Numbered stars: 1 amine (or outer) side, 2 acyl side, 3 side chain; on linkers, the order of the positions; unused ones are H or OH. Square brackets hold non-standard residues; d marks the D form. Peptide text beside a SMILES is read from it. * marks the point of attachment. X4 = O=C(CCN(CCCO[C@H]1O[C@H](CO)[C@@H](O)[C@H](O)[C@@H]1O)[*:1])[*:2]; X3 = COCCOc1nc(N)c2[nH]c(=O)n(Cc3ccc(C(=O)*)cc3)c2n1; X2 = O=C(CCCCCn1cc(CN[*:1])nn1)[*:2]; Ahx = NCCCCCC(=O)O

Assays:
Bone marrow cell [1] = assay: Adjuvanted-antitumor vaccine activity in C57BL/6 mouse bone marrow derived cells assessed as induction of IL-6 production at 10^-4 to 10^1 ug/ml incubated for 48 hrs by ELISA; format: functional, cell-based; settings: dose 0.0001-10 µg/ml
In short: (§1)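 BMDCs from C57BL/6 bone marrow grown 6 days in 2-ME/10% FCS RPMI with GM-CSF-containing supernatant, about 60−70% CD11c⁺CD11b⁺. 10⁵ cells incubated at 37 °C for 48 h with increasing compound concentrations. IL-12p40 and IL-6 measured in supernatants by ELISA.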

Bone marrow cell [2] = assay: Adjuvanted-antitumor vaccine activity in C57BL/6 mouse bone marrow derived cells assessed as induction of IL-12 production at 10^-4 to 10^1 ug/ml incubated for 48 hrs by ELISA; format: functional, cell-based; settings: dose 0.0001-10 µg/ml; in short: as §1
Mus musculus [3] = species: Mus musculus; assay: Adjuvanted-antitumor vaccine activity in C57BL/6 mouse assessed as induction of OT2-T cell mediated IFNgamma production in lymph node at 1 ug/ml, ID incubated for 5 days by anti-IFNgamma staining based flow cytometry; format: functional, organism-based; settings: dose 1.0 µg/ml, time 5.0 day
Mus musculus [4] = species: Mus musculus; assay: Immuno-adjuvant activity in C57BL/6 mouse assessed as antibody response to Tn3G7K by measuring serum IgG levels at 11 .7 nmol, ID at day 0 and day 21 and measured post second dose; format: functional, organism-based; settings: time 21.0 day
In short: (§2)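 Female C57BL/6 mice, 6 weeks old, were immunized intradermally with 11.7 nmol on days 0 and 21, and sera were taken on day 28. IgG was measured by ELISA on plates coated at 1 μg/mL, with the biotinylated Tn peptide captured on streptavidin plates for 1 h at 37 °C. Serum dilution series were detected with anti-mouse IgG-HRP and OPD/H2O2, read at 492 nm. Titer is the log10 of the highest dilution giving twice the absorbance of naive serum at 1/100, reported as mean SD.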

Mus musculus [5] = species: Mus musculus; assay: Immuno-adjuvant activity in C57BL/6 mouse assessed as antibody response to OVA peptide by measuring serum IgG levels at 11 .7 nmol, ID at day 0 and day 21 and measured post second dose; format: functional, organism-based; settings: time 21.0 day
Mus musculus [6] = species: Mus musculus; assay: Immuno-adjuvant activity in immunized-C57BL/6 mouse assessed as antibody recognition in sera against Tn3G7K at 11 .7 nmol, ID at day 1 and day 20 and measured post second dose on day 27; format: functional, organism-based
In short: (§3)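 C57BL/6 mice, n = 3 per group, received 11.7 nmol intradermally on days 1 and 20, and sera were taken on day 27. ELISA plates were coated at 1 μg/mL with the peptoid or the biotinylated Tn3G7K, the latter on streptavidin plates for 1 h at 37 °C. Serially diluted sera were detected with anti-mouse IgG-HRP and OPD, read at 492 nm. Log10 titer is the dilution giving twice the absorbance of 1/100 naive serum.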

Bone marrow cell [7] = assay: Adjuvanted-antitumor vaccine activity in C57BL/6 mouse bone marrow derived cells assessed as induction of T cell activation at 10^-4 to 10^1 ug/ml incubated for 3 days in presence of mouse OT2-derived CD4+ T cell by ELISA; settings: dose 1.0 µg/ml, time 72.0 hrs
Mus musculus [8] = species: Mus musculus; assay: Immuno-adjuvant activity in immunized-C57BL/6 mouse assessed as antibody recognition in sera against 22 at 11 .7 nmol, ID at day 1 and day 20 and measured post second dose on day 27; format: functional, organism-based; in short: as §3
Mus musculus [9] = species: Mus musculus; assay: Adjuvanted-antitumor vaccine activity in C57BL/6 mouse assessed as induction of OT2-T cell mediated IFNgamma production in splenocytes at 11.7 nmol, ID followed by stimulation with OVA(323 to 339) peptide after 48 hrs by ELISA; format: functional, organism-based
In short: (§4)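 OT-II CD4⁺ T cells (2 × 10⁵) transferred into C57BL/6 mice (n = 3 per group), then 11.7 nmol per mouse given intradermally. Splenocytes harvested at day 5, cultured at 5 × 10⁵ per well with or without OVA 323−339 (1 μg/mL) at 37 °C for 48 h. IFN-γ and IL-5 measured in supernatants by ELISA.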

Mus musculus [10] = assay: Adjuvanted-antitumor vaccine activity in C57BL/6 mouse assessed as fold increase in OT-2 T cells in spleen at 11.7 nmol, ID coadministered with OT2-derived CD4+ T cell after 5 days […]; format: functional; settings: for fold change (FC): time 5 day
In short: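 2 × 10⁵ OT-II CD4⁺ T cells (from OT-II Rag2 TCR-transgenic knockout mice) transferred into C57BL/6 mice (6−10 weeks, n = 3 per group), then intradermal immunization with 11.7 nmol per mouse. Spleen collected after 5 days; OT-II cells counted by flow cytometry with anti-CD4, anti-Vα2 and anti-Vβ5.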

Mus musculus [11] = species: Mus musculus; assay: Adjuvanted-antitumor vaccine activity in C57BL/6 mouse assessed as induction of OT2-T cell mediated IL-5 production in splenocytes at 11.7 nmol, ID followed by stimulation with OVA(323 to 339) peptide incubated for 48 hrs by ELISA; format: functional, organism-based; in short: as §4
Mus musculus [12] = species: Mus musculus; assay: Adjuvanted-antitumor vaccine activity in C57BL/6 mouse assessed as induction of OT2-T cell mediated IFNgamma production in lymph node at 11.7 nmol, ID incubated for 5 days by anti-IFNgamma staining based flow cytometry; format: functional, organism-based; settings: time 5.0 day
In short: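 Lymph node cells taken at day 5, 5 × 10⁵ per well, restimulated 2 h at 37 °C with 50 μg/mL OVA 323−339 plus GolgiPlug. Fixed, permeabilized, stained with anti-CD4, anti-CD3 and anti-IFNγ; flow cytometry.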

Mus musculus [13] = species: Mus musculus; assay: Immuno-adjuvant activity in C57BL/6 mouse assessed as antibody response to (2R,8R,11S,14R,20R)-14-(2-amino-2-oxoethyl)-20-((2S,5R,8S,11R,14S,17R,20S,23R,26S)-5,14-bis((1H-imidazol-5-yl)methyl)-36-(4-(22-(4-((6-amino-2-(2-methoxyethoxy)-8-oxo-7H-purin-9(8H)-yl)methyl)phenyl)-3,7,11,15,22-pentaoxo-6-(3-((2S,3S,4S,5S,6R)-3,4,5-trihydroxy-6-(hydroxymethyl)tetrahydro-2H-pyran-2-yloxy)propyl)-10,14-bis(3-((2S,3S,4S,5S,6S)-3,4,5-trihydroxy-6-(hydroxymethyl)tetrahydro-2H-pyran-2-yloxy)propyl)-2,6,10,14,21-pentaazadocosyl)-1H-1,2,3-triazol-1-yl)-23-(3-amino-3-oxopropyl)-29-sec-butyl-26-(hydroxymethyl)-17-isopropyl-2,8,11,20-tetramethyl-4,7,10,13,16,19,22,25,28,31-decaoxo-3,6,9,12,15,18,21,24,27,30-decaazahexatriacontanamido)-17-sec-butyl-11-(2-carboxyethyl)-2-(3-guanidinopropyl)-8-methyl-4,7,10,13,16,19-hexaoxo-3,6,9,12,15,18-hexaazatricosane-1,23-dioic acid by measuring serum IgG levels at 11 .7 nmol, ID at day 0 and day 21 and measured post second dose; format: functional, organism-based; in short: as §2
Mus musculus [14] = species: Mus musculus; assay: Immuno-adjuvant activity in immunized-C57BL/6 mouse assessed as antibody recognition in sera against 21 at 11 .7 nmol, ID at day 1 and day 20 and measured post second dose on day 27; format: functional, organism-based; in short: as §3
CD4+ve Th = assay: Cytotoxicity against OT2 mouse CD4-positive T cells xenografted in C57BL/6 mouse assessed as reduction in cell viability in splenocytes by flow cytometry analysis; format: cell-based; settings: in vivo

Structure (SMILES)	Activity (Bone marrow cell [1])	Activity (Bone marrow cell [2])	Activity (Mus musculus [3])	Activity (Mus musculus [4])	Activity (Mus musculus [5])	Activity (Mus musculus [6])	Activity (Bone marrow cell [7])	Activity (Mus musculus [8])	Activity (Mus musculus [9])	fold change (FC) (Mus musculus [10])	Activity (Mus musculus [11])	Activity (Mus musculus [12])	Activity (Mus musculus [13])	Activity (Mus musculus [14])	Activity (CD4+ve Th)	Activity (Mus musculus [10]; time 5.0 day)
CC(=O)N[C@H]1[C@@H](OCCCNCCC(=O)N(CCCO[C@H]2O[C@H](CO)[C@H](O)[C@H](O)[C@H]2NC(C)=O)CCC(=O)N(CCCO[C@H]2O[C@H](CO)[C@H](O)[C@H](O)[C@H]2NC(C)=O)CCC(=O)OC(C)(C)C)O[C@H](CO)[C@H](O)[C@@H]1O	inactive	inactive	–	–	–	–	–	–	–	–	–	–	–	–	–	–
COCCOc1nc(N)c2[nH]c(=O)n(Cc3ccc(C(=O)NCCCCCC(=O)N(CCCO[C@H]4O[C@H](CO)[C@H](O)[C@H](O)[C@H]4NC(C)=O)CCC(=O)N(CCCO[C@H]4O[C@H](CO)[C@H](O)[C@H](O)[C@H]4NC(C)=O)CCC(=O)N(CCCO[C@H]4O[C@H](CO)[C@H](O)[C@H](O)[C@H]4NC(C)=O)CCC(=O)OC(C)(C)C)cc3)c2n1	Active	Active	inactive	inactive	inactive	–	–	–	–	–	–	–	–	–	–	–
COCCOc1nc(N)c2[nH]c(=O)n(Cc3ccc(C(=O)O)cc3)c2n1	inactive	inactive	–	–	–	–	–	–	–	–	–	–	–	–	–	–
CC[C@H](C)[C@H](NC(=O)CCCCCn1cc(CNC(=O)CCN(CCCO[C@H]2O[C@H](CO)[C@H](O)[C@H](O)[C@H]2NC(C)=O)C(=O)CCN(CCCO[C@H]2O[C@H](CO)[C@H](O)[C@H](O)[C@H]2NC(C)=O)C(=O)CCN(CCCO[C@H]2O[C@H](CO)[C@H](O)[C@H](O)[C@H]2NC(C)=O)C(=O)CCCCCNC(=O)c2ccc(Cn3c(=O)[nH]c4c(N)nc(OCCOC)nc43)cc2)nn1)C(=O)N[C@@H](CO)C(=O)N[C@@H](CCC(N)=O)C(=O)N[C@@H](C)C(=O)N[C@H](C(=O)N[C@@H](Cc1cnc[nH]1)C(=O)N[C@@H](C)C(=O)N[C@@H](C)C(=O)N[C@@H](Cc1cnc[nH]1)C(=O)N[C@@H](C)C(=O)N[C@@H](CCC(=O)O)C(=O)N[C@H](C(=O)N[C@@H](CC(N)=O)C(=O)N[C@@H](CCC(=O)O)C(=O)N[C@@H](C)C(=O)NCC(=O)N[C@@H](CCCNC(=N)N)C(=O)O)[C@@H](C)CC)C(C)C (HELM PEPTIDE1{[COCCOc1nc(N)c2[nH]c(=O)n(Cc3ccc(C(=O)NCCCCCC(=O)N(CCCO[C@H]4O[C@H](CO)[C@H](O)[C@H](O)[C@H]4NC(C)=O)CCC(=O)N(CCCO[C@H]4O[C@H](CO)[C@H](O)[C@H](O)[C@H]4NC(C)=O)CCC(=O)N(CCCO[C@H]4O[C@H](CO)[C@H](O)[C@H](O)[C@H]4NC(C)=O)CCC(=O)[*:2])cc3)c2n1].[O=C(CCCCCn1cc(CN[*:1])nn1)[*:2]].I.S.Q.A.V.H.A.A.H.A.E.I.N.E.A.G.R}$$$$V2.0)	Active	Active	–	inactive	inactive	inactive	Active	Active	Active	30	inactive	Active	Active	Active	–	–
CC[C@H](C)[C@H](NC(=O)CCCCCn1cc(CNC(=O)CCN(CCCO[C@H]2O[C@H](CO)[C@@H](O)[C@H](O)[C@@H]2O)C(=O)CCN(CCCO[C@H]2O[C@H](CO)[C@@H](O)[C@H](O)[C@@H]2O)C(=O)CCN(CCCO[C@H]2O[C@H](CO)[C@@H](O)[C@H](O)[C@@H]2O)C(=O)CCCCCNC(=O)c2ccc(Cn3c(=O)[nH]c4c(N)nc(OCCOC)nc43)cc2)nn1)C(=O)N[C@@H](CO)C(=O)N[C@@H](CCC(N)=O)C(=O)N[C@@H](C)C(=O)N[C@H](C(=O)N[C@@H](Cc1cnc[nH]1)C(=O)N[C@@H](C)C(=O)N[C@@H](C)C(=O)N[C@@H](Cc1cnc[nH]1)C(=O)N[C@@H](C)C(=O)N[C@@H](CCC(=O)O)C(=O)N[C@H](C(=O)N[C@@H](CC(N)=O)C(=O)N[C@@H](CCC(=O)O)C(=O)N[C@@H](C)C(=O)NCC(=O)N[C@@H](CCCNC(=N)N)C(=O)O)[C@@H](C)CC)C(C)C ({X3-Ahx}-[X4][X4][X4][X2]ISQAVHAAHAEINEAGR-OH)	Active	Active	–	–	–	inactive	Active	Active	Active	30	inactive	Active	–	Active	–	–
CC[C@H](C)[C@H](N)C(=O)N[C@@H](CO)C(=O)N[C@@H](CCC(N)=O)C(=O)N[C@@H](C)C(=O)N[C@H](C(=O)N[C@@H](Cc1cnc[nH]1)C(=O)N[C@@H](C)C(=O)N[C@@H](C)C(=O)N[C@@H](Cc1cnc[nH]1)C(=O)N[C@@H](C)C(=O)N[C@@H](CCC(=O)O)C(=O)N[C@H](C(=O)N[C@@H](CC(N)=O)C(=O)N[C@@H](CCC(=O)O)C(=O)N[C@@H](C)C(=O)NCC(=O)N[C@@H](CCCNC(=N)N)C(=O)O)[C@@H](C)CC)C(C)C [ovalbumin peptide] (H-ISQAVHAAHAEINEAGR-OH)	–	–	inactive	–	–	–	–	–	–	–	–	–	–	–	Non-Toxic	inactive
